Results collected from several papers.
CDK4 with cyclin D1: Cyclin-dependent kinase 4, with cyclin D1 (CDK4, Homo sapiens, UniProt P11802)
CDK4 with cyclin D3: Cyclin-dependent kinase 4, with cyclin D3 (CDK4, Homo sapiens, UniProt P11802)

| Structure (SMILES) | target | assay | setting | measurement | value |
| --- | --- | --- | --- | --- | --- |
| C[C@]1(O)CCCN(c2nc(Nc3ccc(S(=O)(=O)N[C@H]4CC[C@H](CN5CCN(c6ccc(C7CCC(=O)NC7=O)cc6F)CC5)CC4)cc3Cl)ncc2C(F)(F)F)C1 (some centres unmarked) | CDK4 with cyclin D1 | binding, competition with immobilised ligand | 1 µM | remaining binding | 91% |
| C1=C/COCc2cc(ccc2OCCN2CCCC2)Nc2nccc(n2)-c2cccc(c2)COC/1 | CDK4 with cyclin D3 | binding | 0.1 µM | remaining binding | 25% |
| C=CC(=O)N1CCC([C@@H]2CCNc3c(C(N)=O)c(-c4ccc(Oc5ccccc5)cc4)nn32)CC1 | CDK4 with cyclin D3 | enzyme activity, inhibitor | 1 µM | inhibition | 0% |
| CNS(=O)(=O)c1ccc(Nc2ncc(C(F)(F)F)c(N3CCC[C@](C)(O)C3)n2)c(C)c1 | Cyclin-dependent kinase 4 (CDK4, Homo sapiens, UniProt P11802) | binding, competition with immobilised ligand | 1 µM | remaining binding | 71% |
| CC#CC(=O)N1CCC[C@H]1c1nc(-c2ccc(C(=O)Nc3ccccn3)cc2)c2c(N)nccn12 | CDK4 with cyclin D3 | enzyme activity, inhibitor | 1 µM | inhibition | 0% |
| C[C@]1(O)CCCN(c2nc(Nc3ccc(S(=O)(=O)N[C@H]4CC[C@H](CN5CCN(c6ccc(C7CCC(=O)NC7=O)cc6F)CC5)CC4)cc3F)ncc2C(F)(F)F)C1 (some centres unmarked) | CDK4 with cyclin D3 | binding, competition with immobilised ligand | 1 µM | remaining binding | 96% |
| CCCCC(=O)Nc1ccc(-c2ccc3ncn(CCC)c(=O)c3c2)cn1 | CDK4 with cyclin D1 | binding, competition with immobilised ligand | 0.5 µM | remaining binding | 100% |
| CN1CCN(C(=O)c2ccc(NC(=O)Nc3ccc(N(C)c4ccnc(Nc5ccc(CS(C)(=O)=O)cc5)n4)cc3)cc2)CC1 | CDK4 with cyclin D3 | binding | 1 µM | remaining binding | 89% |
| CC(C)S(=O)(=O)c1ccc2nccc(Nc3ccc4sc(C5CCCC5)nc4c3)c2c1 | CDK4 with cyclin D3 | enzyme activity, inhibitor | 1 µM | activity vs control | 102% |
| CO[C@@H]1[C@H](N(C)C(=O)c2ccccc2)C[C@H]2O[C@]1(C)n1c3ccccc3c3c4c(c5c6ccccc6n2c5c31)C(=O)NC4 | CDK4 with cyclin D3 | enzyme activity, inhibitor | 1 µM | inhibition | 2% |
| COc1ccc2[nH]c3c4[nH]c5ccc(OC)cc5c4c4c(c3c2c1)C(=O)NC4=O | CDK4 with cyclin D1 | binding | 1 µM | remaining binding | 82% |
